Bioassay records (PubChem BioAssay)
Arbovirus inh: antivirals against arbovirus infection; arbovirus infection cell-based antiviral screen; inhibition, % at 10 µM; hit rate 0.37% among 200,000; in the data active means inhibition above about 30%
Bim-Mcl-1: human Bim-Mcl-1 interaction inhibition. Q07820. Bead-based flow cytometry, Bim peptide-Mcl-1 binding. inhibition, % at 10 µM. hit rate 0.1% among 190,000. AID 1009; in the data active means inhibition above about 40%;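 further: 0% = no compound tracer wells and 100% = peptide blocker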
Target sequence (Q07820 whole entry, looked up): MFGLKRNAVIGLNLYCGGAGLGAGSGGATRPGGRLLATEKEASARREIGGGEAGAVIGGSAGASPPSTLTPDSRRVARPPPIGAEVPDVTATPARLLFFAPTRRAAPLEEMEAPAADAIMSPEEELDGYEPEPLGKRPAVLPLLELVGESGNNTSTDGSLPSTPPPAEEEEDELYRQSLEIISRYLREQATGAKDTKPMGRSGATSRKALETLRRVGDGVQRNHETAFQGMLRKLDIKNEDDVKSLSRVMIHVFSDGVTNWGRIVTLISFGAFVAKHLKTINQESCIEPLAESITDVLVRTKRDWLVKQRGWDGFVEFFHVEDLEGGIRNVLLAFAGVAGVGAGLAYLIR
Mcl1 Noxa PPI: disrupts binding of human Mcl-1 to Noxa peptide. TR-FRET Mcl-1/Noxa peptide binding, 2 h. hit rate 1.5% among 220,000. AID 1022. Q07820. inhibition, % at 21.7 µM;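 active means compounds that cut the protein-peptide binding signal by more than 50% relative to plate controls in a single-dose test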;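 further: His-tagged Mcl-1 with rhodamine Noxa BH3 peptide and terbium anti-His antibody; 0% = Mcl-1 plus Noxa peptide wells and 100% = peptide-only wells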
Calb biofilm kill: mixtures killing C. albicans biofilm | C. albicans biofilm persisters + clotrimazole, fluorescence viability; primary screen in compound mixtures of four per well | inhibition, % at 7.6 µM | hit rate 0.02% among 120,000 | AID 1242;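 active means inhibition above 30.3% in the primary screen of four-compound pools, then above 30% when the compound was retested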;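 further: compounds exposed to preformed 24 h biofilms for 48 h; 0% = untreated biofilm control and 100% = clotrimazole plus chlorhexidine kill blank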
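Test system: C. albicans CAF4-2 wild-type biofilms; buffer or medium: RPMI/MOPS medium, pH 7.0; schedule: 24 h biofilm formation, then 48 h compound exposure, 37 °C; detection: Alamar Blue fluorescence; measure: percent inhibition of biofilm viability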
Mcl1-Bid inh: Mcl-1/Bid interaction inhibition; AID 1021; hit rate 0.97% among 220,000; TR-FRET Mcl-1/Bid-Dy647 peptide binding, 1536-well; inhibition, % at 21.7 µM;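 active means compounds that cut the binding signal by more than half at the single screening dose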;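 further: His-tagged Mcl-1 with europium anti-His antibody binding Bid BH3 peptide; 0% = Mcl-1 plus peptide wells and 100% = peptide-only wells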
Calpain2 inh: inhibitors of pig calpain II | AID 1236 | hit rate 0.37% among 220,000 | inhibition, % at 16 µM | purified calpain II, fluorogenic peptide substrate, 30 min;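 active means inhibition above about 50%, limit read from the data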
* hit, by the source's call; . = no result shown. A selection: hits, their analogues and other compounds. The true share with any hit is near 2.8%.

SMILES	Arbovirus inh	Bim-Mcl-1	Mcl1 Noxa PPI	Calb biofilm kill	Mcl1-Bid inh	Calpain2 inh
O=C(Nc1cccc([N+](=O)[O-])c1)Nc1cccs1	10	0	26	18	-13	-22
N#C/C(=N\Nc1ccccc1[N+](=O)[O-])C(=N)N1CCCCC1	17	-24	0	4	-29	7
COC(=O)CC(NS(=O)(=O)c1cccs1)c1cccc2ccccc12 (stereo not drawn)	8	-3	3	.	-21	60*
Nc1nc2c(c(=O)[nH]1)C(c1cccc3ccccc13)C1=C(N2)c2ccccc2C1=O (stereo not drawn)	13	4	94*	20	14	-69
CCOC(=O)c1c(NC(=O)CN(C)C)sc(C(=O)N(CC)CC)c1C	9	-6	0	.	70*	3
CCCCn1c(SCc2cccc([N+](=O)[O-])c2)nc2ccsc2c1=O	34*	-3	1	15	-18	20
Cc1ccc(C(=O)Nc2ccccc2SCC2CSc3nc4ccccc4c(=O)n32)cc1 (stereo not drawn)	42*	-1	6	.	53*	10
CC1CN(Cc2c(O)ccc3c2oc(=O)c2ccccc23)CC(C)O1 (stereo not drawn)	.	.	-52	14	32	80*
NC(=O)c1ccc(Nc2nnc(-c3ccc(O)cc3)c3ccccc23)cc1	-2	-4	52*	12	13	-76
O=C(O)c1cccc(S(=O)(=O)Nc2ccc3[nH]c(=O)[nH]c3c2)c1	.	.	40	12	-72	-17
COc1cccc(NC(=O)CN(C)CC(=O)NC(C)c2ccccc2)c1 (stereo not drawn)	.	.	-8	19	3	28
C=CCNC(=O)c1onc(CSc2ccc(C(C)C)cc2)c1C(=O)O	36*	-1	12	.	10	-24
CCc1nn2cc(C(=O)c3cc(C)ccc3O)cnc2c1-c1ccc(F)cc1	7	42*	18	6	-40	2
Cc1ccccc1-c1nnn(CC(=O)Nc2ccc3c(c2)OCCO3)n1	-3	-2	17	-1	3	-22
COc1cc(/C=N/NC(N)=O)cc([N+](=O)[O-])c1O	-2	5	52*	28	-11	18
COC(=O)c1cn(NC(=O)Cn2nc([N+](=O)[O-])c(Br)c2C)c(=O)c2ccccc12	6	0	10	0	-16	-21
O=c1c2ccccc2nc2n1CCC2	5	-3	41	.	96*	-10
CC(=O)NC(c1cccs1)c1cc([N+](=O)[O-])c2cccnc2c1O (stereo not drawn)	-19	0	55*	25	25	-29
C(=N\c1nc2ccccc2n1Cc1ccccc1)/c1cccs1	-6	-1	20	.	51*	-12
O=C(CCn1c(=S)oc2ccccc21)NCCC1=CCCCC1	.	.	-4	2	-9	24
O=C(CSc1nnc(SCc2ccc(Cl)cc2)s1)N/N=C/c1c[nH]c2ccccc12	-23	-6	65*	7	92*	10
CSc1nsc2nc(=O)c(/C=C3\C(C)=Nc4ccccc43)c(N)n12	32*	2	30	11	-8	30
CC1CCCC(NC2CCCCNC2=O)C1 (stereo not drawn)	2	2	-11	.	83*	-24
COc1cc(/C=C2/SC(=Nc3ccc(O)cc3)NC2=O)cc(OC)c1O	-8	15	51*	12	-51	4
COC(=O)C1=C(C(=O)OC)C(c2cc(Cl)ccc2O)c2sc(=O)[nH]c2S1 (stereo not drawn)	2	5	79*	.	27	-2
SMILES	Arbovirus inh	Bim-Mcl-1	Mcl1 Noxa PPI	Calb biofilm kill	Mcl1-Bid inh	Calpain2 inh
C=CCNCCCOc1ccc(C(C)(C)c2ccccc2)cc1	-35	-2	32	16	52*	-8
CC(=O)c1ccc(NC(=S)NNC(=O)c2ccncc2)cc1	-4	-6	17	15	92*	-6
Cc1onc(-c2ccccc2Cl)c1C(=O)N1CCOC12CCCCC2	1	3	6	12	-35	3
O=C(NCCC1=CCCCC1)C(=O)NCC1OCCCN1S(=O)(=O)c1ccc(F)cc1 (stereo not drawn)	-1	0	-3	0	-1	35
CCOC(=O)c1cc(-c2ccco2)nc2c1c(C)nn2-c1cccc(Cl)c1	-1	0	78*	.	49	-268
O=[N+]([O-])c1cccc(N=Cc2sc3ccccc3c2O)c1	0	0	59*	14	38	-11
CC1=CC2=NC(=O)/C(=C/c3cccn3Cc3ccccc3)C(=N)N2O1	.	.	16	23	-1	-1
O=[N+]([O-])c1ccc(-c2ccc(/C=N/c3c(-c4ccco4)nc4ccccn34)o2)c(Cl)c1	-12	6	62*	.	57*	-140
Cn1c(=O)cc(OCC(=O)NCc2cccs2)c2ccccc21	1	-2	-3	18	-4	-21
O=C(Nc1cc(S(=O)(=O)N2CCCCC2)ccc1N1CCCCC1)c1ccncc1	.	.	-13	7	-19	-15
O=[N+]([O-])c1cccc(/C=C/C=N/Nc2nc(N3CCCCC3)nc(N3CCCCC3)n2)c1	0	5	11	-11	-7	-71
COc1ccc(CNC(=O)c2n[nH]c3ccccc23)cc1OC	-3	0	5	11	55*	23
O=c1[nH]c2c(s1)C(c1cccnc1)C1C3CCC(C3)C1S2 (stereo not drawn)	.	.	-9	16	-47	17
Cc1nn(-c2ccccn2)c2c1C(=O)C(Br)CC2 (stereo not drawn)	-8	18	55*	12	-9	-12
COc1ccc(-n2nc([N+](=O)[O-])c(=NCCC3=CCCCC3)n2O)cc1	-18	8	2	22	-42	37
CCn1nnc(NC(=O)c2cccc(-c3cc4ccccc4oc3=O)c2)n1	6	-1	-15	.	-7	-146
N=C1/C(=C/c2ccc(-c3cccc(C(=O)O)c3)o2)C(=O)N=C2SC=C(c3ccccc3)N12	42*	0	109*	1	98*	14
COc1ccc(/C=N/NC(=O)C(=O)/C=C2\NC3(CCCC3)Cc3ccccc32)cc1	-18	-4	16	12	-29	-35
COc1ccc(C2(C(=O)Nc3ccc(C)cc3)CCOCC2)cc1	1	0	0	8	-3	4
COc1cccc(-c2cc(C(=O)Nn3cnnc3)c3ccccc3n2)c1	38*	2	18	.	2	5
COc1ccc(CCN=C(N)NS(=O)(=O)c2ccccc2)cc1OC	1	-5	12	20	-3	2
CCn1cc(-c2n[nH]c(=S)n2-c2ccc(C)cc2Br)c(=O)c2ccc(C)nc21	.	.	20	21	-14	1
Cn1c(Oc2ccccc2NCc2cc(Br)ccc2O)cc(=O)n(C)c1=O	32*	5	22	.	-33	2
O=C(Nc1ccc(CN2CCCCC2)cc1)c1sc2ccccc2c1Cl	.	.	-7	21	-17	5
COc1cc(C(C)=O)ccc1OCCN1CCC(Cc2ccccc2)CC1	-16	-1	8	5	0	1
